Data: paper PMC4241170 (ACS Chemical Biology, 2014)

What was measured:
HSP70 = experiment: ITC, HSP70 presaturated with PET-16, interaction with PES; assay type: binding, human; conditions: data not shown
[1] = test system: nucleotide-free HSP70 protein; experiment: ITC, nucleotide-free HSP70; assay type: binding, human; conditions: compared with ADP-bound form; 42 °C
GRP75 = conditions: ref [5],[19]; cited from earlier work
GRP78 (BiP) = conditions: ref [5],[19]; cited from earlier work
HSP70 (aa 386-616) = HSP70 (aa 386-616) (Homo sapiens, UniProt P0DMV8); experiment: ITC, C-terminal domain of HSP70; assay type: binding; conditions: Figure 2J
HSP70 (aa 386-616), sequence (P0DMV8 386-616): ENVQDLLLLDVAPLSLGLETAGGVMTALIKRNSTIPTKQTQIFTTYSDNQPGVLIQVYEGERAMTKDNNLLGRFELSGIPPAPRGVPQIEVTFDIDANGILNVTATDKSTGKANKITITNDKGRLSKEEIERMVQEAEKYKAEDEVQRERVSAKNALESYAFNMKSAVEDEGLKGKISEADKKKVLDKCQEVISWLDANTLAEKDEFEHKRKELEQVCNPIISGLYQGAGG
Outline: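 Recombinant HSP70 C-terminal fragment (aa 386–616) titrated against test compound by isothermal titration calorimetry. Kd reported as average and standard deviation of three independent experiments.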

DnaK (aa 389-607) = DnaK (aa 389-607) (Escherichia coli, UniProt P0A6Y8); experiment: ITC, DnaK SBD; assay type: binding, E. coli; conditions: data not shown
DnaK (aa 389-607), sequence (P0A6Y8 389-607): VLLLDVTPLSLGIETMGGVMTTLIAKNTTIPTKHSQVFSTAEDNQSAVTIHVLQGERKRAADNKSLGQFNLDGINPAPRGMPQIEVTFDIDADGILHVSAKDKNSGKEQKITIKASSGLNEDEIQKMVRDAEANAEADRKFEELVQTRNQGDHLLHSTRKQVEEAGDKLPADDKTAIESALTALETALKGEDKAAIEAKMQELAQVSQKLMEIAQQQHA

mammalian tumor cells = experiment: Viability of mammalian tumor cells; assay type: cell-based; conditions: TPP moiety alone, Figure 1C
Outline: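 Human A875 melanoma cells and nontransformed human IMR90 fibroblasts treated for 24 h alongside a DMSO vehicle control. Results are representative of four independent experiments.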

E. coli DH5α = experiment: Growth of E. coli at elevated temperature; assay type: cell-based; conditions: 6 h at 43 °C, 30 μM in Figure 1E
Outline: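 E. coli DH5α grown with varying concentrations of test compound for 6 h at 43 °C, with a DMSO vehicle control; one comparison used 30 μM. Growth measured in four independent experiments, with s.d. error bars.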

binding to HSP70 SBD (ITC) (HSP70 (aa 386-616)) | binding to DnaK SBD (ITC) (DnaK (aa 389-607)) | Compound | interaction of HSP70 with PES after presaturation with PET-16 (HSP70) | interaction with nucleotide-free HSP70 (ITC) [1] | interaction with GRP75 (GRP75) | interaction with GRP78 (BiP) (GRP78 (BiP)) | effect on viability of mammalian tumor cells (mammalian tumor cells) | effect on growth of E. coli (E. coli DH5α)
– | – | NS(=O)(=O)C#Cc1ccccc1 [PES, 2-phenylethynesulfonamide] | impairs the interaction | comparable affinity | do not interact | do not interact | – | –
does not bind | does not bind | triphenylphosphine (TPP) bromide | – | – | – | – | little discernible effect | did not detect an effect
